Assay results taken from ChEMBL document CHEMBL1131107 (J Med Chem, 1998).

Key:
[1] = target: T1, Protein farnesyltransferase (Rattus norvegicus, UniProt Q02293+Q04631); assay: Inhibition of Farnesyltransferase from rat brain
NIH3T3 [2] = assay: Inhibition of Ras processing in Hras-transformed NIH3T3 cells.
NIH3T3 [3] = assay: Inhibition of Ras processing in Hras-transformed NIH3T3 cells at 15 uM
[4] = target: T1, Protein farnesyltransferase; assay: Inhibition of FTase in competitive manner with respect to FPP (farnesyl diphosphate) at 6.0 uM FPP and 0.36 uM Ras peptide.; type: protein-complex assay
Procedure, shortened: (§1)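 FTase IC50 (nM) measured at varied substrate levels to test competition: FPP 0.6 or 6.0 μM and Ras C-terminal peptide 0.36 or 3.6 μM. Competition with FPP was judged from the shift in IC50 as FPP and peptide concentrations changed.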

[5] = target: T1, Protein farnesyltransferase; assay: Inhibition of Farnesyltransferase in competitive manner with respect to FPP (farnesyl diphosphate) at 0.6 uM FPP and 0.36 uM Ras peptide; type: protein-complex assay; procedure, shortened: as §1
[6] = target: T1, Protein farnesyltransferase; assay: Inhibition of Farnesyltransferase in competitive manner with respect to FPP (farnesyl diphosphate) at 0.6 uM FPP and 3.6 uM Ras peptide.; type: protein-complex assay; procedure, shortened: as §1
NIH3T3 (Mus musculus) = assay: Inhibition of Ras processing in Hras transformed NIH3T3 cells.

Row | SMILES | IC50 [1] [nM] | IC50 (NIH3T3 [2]) [nM] | further results
1 | CC(C(C/C=C/c1nc2ccccc2o1)c1ccc2c(c1)OCO2)N(Cc1ccc2ccccc2c1)C(=O)CC(CC(=O)O)C(=O)O (centres undefined) | 23 |  | 
2 | CC(C(Cc1ccc(Cl)cc1)c1ccc(Cl)cc1)N(C)C(=O)CC(CC(=O)O)C(=O)O (centres undefined) | > 10000 |  | 
3 | CC(C(C/C=C/c1nc2ccccc2o1)c1ccc(Cl)cc1)N(Cc1ccc2ccccc2c1)C(=O)CC(CC(=O)O)C(=O)O (centres undefined) | 28 |  | 
4 | CC(C(C/C=C/c1ccc2ccccc2c1)c1ccc(Cl)cc1)N(Cc1ccc2ccccc2c1)C(=O)CC(CC(=O)O)C(=O)O (centres undefined) | 51 |  | 
5 | CC(C(C/C=C/c1nc2ccccc2o1)c1ccc2c(c1)OCO2)N(Cc1ccc2ccccc2c1)C(=O)C1OC(C(=O)O)(C(=O)O)O[C@H]1C(=O)O (single isomer, unassigned) | 8 |  | IC50 (NIH3T3 (Mus musculus)): 17000 nM

These reach a lower IC50 [1]. Values come first.

Row | IC50 [1] [nM] | SMILES | IC50 (NIH3T3 [2]) [nM] | further results
6 | 7.2 | C[C@@H]([C@H](C/C=C/c1nc2ccccc2o1)c1ccc2c(c1)OCO2)N(Cc1ccc2ccccc2c1)C(=O)[C@H]1OC(C(=O)[O-])(C(=O)[O-])O[C@@H]1C(=O)[O-].[Na+].[Na+].[Na+] |  | Inhibition (NIH3T3 [3]): 42%
7 | 6 | C[C@H]([C@@H](C/C=C/c1nc2ccccc2o1)c1ccc2c(c1)OCO2)N(Cc1ccc2ccccc2c1)C(=O)[C@@H]1OC(C(=O)O)(C(=O)O)O[C@@H]1C(=O)O | 8800 | 
8 | 5 | C[C@@H]([C@H](C/C=C/c1nc2ccccc2o1)c1ccc2c(c1)OCO2)N(Cc1ccc2ccccc2c1)C(=O)[C@@H]1OC(C(=O)O)(C(=O)O)O[C@@H]1C(=O)O | 4300 | IC50 [4]: 45 nM; IC50 [5]: 5.6 nM; IC50 [6]: 7.2 nM
9 | 3.9 | C[C@@H]([C@H](C/C=C/c1nc2ccccc2o1)c1ccc2c(c1)OCO2)N(Cc1ccc2ccccc2c1)C(=O)[C@H]1OC(C(=O)O)(C(=O)O)O[C@H]1C(=O)O | 10000 | 
10 | 3.9 | C[C@@H]([C@H](C/C=C/c1nc2ccccc2o1)c1ccc2c(c1)OCO2)N(Cc1ccc2ccccc2c1)C(=O)[C@@H]1OC(C(=O)O)(C(=O)O)O[C@H]1C(=O)O | 1200 | 
